Laboratory results reported in paper PMC11489580 (Scientific Reports, 2024).

Tests used:
[1] = tested on: RAW 264.7 cells; assay: Apoptosis: caspase 3 cleavage; format: cell-based, murine; details: RAW 264.7, 48 h, 15 µM (western blot, Annexin V)
Method in brief: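 RAW 264.7 cells seeded at 50,000 cells/mL and co-treated 48 h with test compound plus CellEvent caspase-3/7 reagent, imaged every 4 h by IncuCyte. For the western blot and Annexin V: 48 h with 15 µM test compound or DMSO. Controls were staurosporin 1 µM ± QVD 10 µM for 4 h. Blots probed for caspase 3, PARP and β-actin. Annexin V-FITC/PI staining was read by flow cytometry as fold change vs DMSO.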

[2] = biological target: rM1M2_HuR (first two RRM domains of human HuR) / 5'-DY681-labeled AU-rich RNA probe (Homo sapiens, UniProt Q15717); assay: RNA Electrophoretic Mobility Shift Assay; format: binding
Method in brief: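 Human HuR RRM1-2 (rM1M2) was expressed in E. coli BL21. Protein (3.7 nM) was incubated 20 min with 1 nM 5′-DY681-labelled 26-nt AU-rich RNA and DMSO or test compound (15 µM screen; 0.01–25 µM dose–response). Samples ran on 4% native polyacrylamide at 80 V, 1.5 h, and were scanned for DY681. IC50 came from titration curves of band quantification.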

[3] = biological target: His-tagged rM1M2 HuR protein / 5'-Bi-TNF ARE probe (Homo sapiens, UniProt Q15717); assay: Homogeneous Time-Resolved Fluorescence; format: binding
Method in brief: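 His-tagged HuR M1M2 (20 nM) incubated with a biotinylated 26-nt TNF ARE RNA probe (50 nM), donor/acceptor beads and test compound (0.01–100 µM); DMSO control; protein hook point determined beforehand. HTRF signal was normalised to DMSO and fitted by nonlinear regression with a one-site model to give IC50. Mean ± s.d. of three independent experiments.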

[4] = Kinetic solubility by LC-MS in PBS with DMSO; format: physicochemical; details: 20% DMSO
[5] = tested on: RAW264.7 murine macrophages; assay: OZblue cell viability assay; format: cell-based; details: Mus musculus, RAW264.7, 48 h, read-out: IC50 cell viability
Method in brief: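 RAW264.7 murine macrophages exposed for 48 h to test compound at 1 to 50 µM. Viability was read with the OZblue reagent and IC50 taken from the concentration–response. Mean ± s.d. of three independent experiments.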

[6] = tested on: RAW 264.7 cells; assay: Cell cycle analysis, propidium iodide FACS; format: cell-based, murine; details: 2 / TM7n and 5 / TM11 at 10 µM and 20 µM, respectively, 48 h
Method in brief: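 RAW 264.7 cells seeded at 250.000 cells/mL and exposed to test compound for 48 h, then fixed in 70% ethanol and stained with propidium iodide for flow cytometry. Controls were serum-free starvation for 24 h (G0/G1 block) and nocodazole for 2 h (G2/M block). Mean ± s.d. of three independent experiments.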

[7] = tested on: RAW 264.7 cells; assay: Real-time cell proliferation by Incucyte; format: cell-based, murine; details: RAW 264.7, 72 h
Method in brief: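 Growth curves were recorded by live-cell IncuCyte imaging of RAW 264.7 cells treated with test compounds over 72 h, and analysed in IncuCyte. Mean ± s.d. of three independent experiments.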

[8] = tested on: LPS-stimulated RAW264.7 cells; assay: qRT-PCR of LPS-induced genes; format: cell-based, murine; details: co-treatment LPS 1 µg/mL and TM 10 µM, 6 h
[9] = tested on: LPS-stimulated RAW264.7 cells; assay: Cxcl10 secretion by ELISA; format: cell-based, murine; details: co-treatment LPS 1 µg/mL and TM 10 µM, 6 h
Method in brief: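 RAW264.7 seeded at 200.000 cells/mL and given LPS 1 µg/mL. Test compound (10 µM) or DMSO was either co-added for 6 h, or added after 2 h of LPS for a further 4 h. Supernatant was diluted 1:2 for mouse CXCL10 sandwich ELISA (TMB, 605 nm). pg/mL was normalised to crystal violet cell counts and expressed as % of LPS + DMSO; mean ± s.d., three independent experiments.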

Sequence of rM1M2_HuR (first two RRM domains of human HuR) / 5'-DY681-labeled AU-rich RNA probe (Q15717 20-186 limits assumed): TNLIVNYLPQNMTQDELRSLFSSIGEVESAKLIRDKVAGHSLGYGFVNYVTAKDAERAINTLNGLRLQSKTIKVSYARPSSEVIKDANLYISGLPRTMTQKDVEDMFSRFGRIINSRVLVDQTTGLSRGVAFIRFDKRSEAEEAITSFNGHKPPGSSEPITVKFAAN
Sequence of His-tagged rM1M2 HuR protein / 5'-Bi-TNF ARE probe (Q15717 20-186 limits assumed): as above

IC50 [2]	inhibitory effect on HuR-RNA complex formation (REMSA screen) ([2]; TMs at 15 µM, 3.7 nM rM1M2_HuR, 1 nM RNA probe)	IC50 [3]	solubility relative to 2 / TM7n or 1 / TM6a [4]	Structure (SMILES)	activation of apoptosis (caspase 3, PARP cleavage, Annexin V) [1]	IC50 [5]	cell cycle distribution [6]	proliferation rate (real-time growth) [7]	expression of LPS-induced readout genes (Cxcl10, Fas, Nos2, Il1β) [8]	Cxcl10 level in supernatant [9]
–	–	–	–	Cc1occ2c1C(=O)c1c(O)ccc(O)c1C2 [MS-444, reference compound]	absence of apoptotic effect	–	–	–	–	–
0.77 µM	greatest inhibitory effect	0.68 µM	ten times more soluble	O=C1C=Cc2c(c(-c3ccco3)cn2S(=O)(=O)c2ccccc2)C1=O [5 / TM11, 3-(furan-2-yl)-1-(phenylsulfonyl)-1 H-indole-4,5-dione]	did not observe the activation of the apoptotic machinery	15 µM	accumulation of the cells in the S and G2/M phases	dose-dependent decrease in proliferation rate	ability to counteract the effect of LPS stimulation	downregulation of its level
